Assay results from ChEMBL document CHEMBL4811250, “Discovery and Optimization of 2H-1λ2-Pyridin-2-one Inhibitors of Mutant Isocitrate Dehydrogenase 1 for the Treatment of Cancer” (J Med Chem, 2021).
≈ marks a conversion by molar mass, not a printed value.

Test system: not listed separately
Assay: Kinetic solubility of the compound in pH 7.4 phosphate buffer measured after 6 hrs by UV spectroscopy
Type: physicochemical
Details: read-out: Kinetic_solubility

Structure (SMILES)	solubility kinetic at 6 h
CCc1cccc(CC)c1-n1c(CC(C)C)c(C(=O)N2CCNCC2)cc(-c2nc(-c3ccc(Cl)cc3)cs2)c1=O	< 1 µg/mL
CCc1cccc(CC)c1-n1c(C=C(C)C)c(C(=O)N2CCNC(C(=O)O)C2)cc(-c2nc(-c3ccc(Cl)cc3)cs2)c1=O (stereo not given)	16 µg/mL (≈ 25.3 µM)
CCc1cccc(CC)c1-n1c(C=C(C)C)c(C(=O)N2C[C@H]3CC[C@@H](C2)N3)cc(-c2nc(-c3ccc(Cl)cc3)cs2)c1=O	< 1 µg/mL
CCCc1c(C(=O)N2CCNCC2)cc(-c2nc(-c3ccc(Cl)cc3)cs2)c(=O)n1-c1c(CC)cccc1CC	< 1 µg/mL

Results, then the compound that gave them:

solubility kinetic at 6 h	Structure (SMILES)
< 1 µg/mL	CCc1cccc(CC)c1-n1c(C=C(C)C)c(C(=O)N2CCNCC2)cc(-c2nc(-c3ccc(Cl)cc3)cs2)c1=O
< 1 µg/mL	CCc1cccc(CC)c1-n1c(C=C(C)C)c(C(=O)N2CCNC3(CC3)C2)cc(-c2nc(-c3ccc(Cl)cc3)cs2)c1=O

Test system: not listed separately
Assay: Permeability of compound at pH 7.4 by PAMPA assay
Type: ADME
Details: read-out: permeability
Method in brief: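 Stirring double-sink PAMPA using a lipid/dodecane membrane tuned for GI passive permeability, pH 7.4 on donor and acceptor sides. Compound at 0.05 mM (0.5% DMSO), 30 min permeation at room temperature with donor stirring. Donor and acceptor concentrations read by UV plate reader.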

Structure (SMILES)	Papp
CCc1cccc(CC)c1-n1c(CC(C)C)c(C(=O)N2CCNCC2)cc(-c2nc(-c3ccc(Cl)cc3)cs2)c1=O	16 ×10⁻⁶ cm/s
CCc1cccc(CC)c1-n1c(C=C(C)C)c(C(=O)N2CCNC(C(=O)O)C2)cc(-c2nc(-c3ccc(Cl)cc3)cs2)c1=O (stereo not given)	< 1 ×10⁻⁶ cm/s
CCc1cccc(CC)c1-n1c(C=C(C)C)c(C(=O)N2C[C@H]3CC[C@@H](C2)N3)cc(-c2nc(-c3ccc(Cl)cc3)cs2)c1=O	89 ×10⁻⁶ cm/s
CCCc1c(C(=O)N2CCNCC2)cc(-c2nc(-c3ccc(Cl)cc3)cs2)c(=O)n1-c1c(CC)cccc1CC	134 ×10⁻⁶ cm/s

Other lines, results leading:

Papp	Structure (SMILES)
225 ×10⁻⁶ cm/s	CCc1cccc(CC)c1-n1c(C=C(C)C)c(C(=O)N2CCNCC2)cc(-c2nc(-c3ccc(Cl)cc3)cs2)c1=O
48 ×10⁻⁶ cm/s	CCc1cccc(CC)c1-n1c(C=C(C)C)c(C(=O)N2CCNC3(CC3)C2)cc(-c2nc(-c3ccc(Cl)cc3)cs2)c1=O

Test system: not listed separately
Assay: Metabolic stability in rat liver microsomes assessed as half life incubated for 15 mins by high resolution LC/MS analysis
Type: ADME, Microsome
Details: 0.25 h
Method in brief: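 Rat liver microsomes (0.5 mg/mL protein) with 1.0 μM compound and NADPH regenerating system in 100 mM phosphate pH 7.4, 15 min at 37 °C. Quenched with acetonitrile containing albendazole internal standard. Percent remaining measured by high-resolution LC/MS.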

Structure (SMILES)	t1/2
CCc1cccc(CC)c1-n1c(CC(C)C)c(C(=O)N2CCNCC2)cc(-c2nc(-c3ccc(Cl)cc3)cs2)c1=O	17 min
CCc1cccc(CC)c1-n1c(C=C(C)C)c(C(=O)N2CCNC(C(=O)O)C2)cc(-c2nc(-c3ccc(Cl)cc3)cs2)c1=O (stereo not given)	23 min
CCc1cccc(CC)c1-n1c(C=C(C)C)c(C(=O)N2C[C@H]3CC[C@@H](C2)N3)cc(-c2nc(-c3ccc(Cl)cc3)cs2)c1=O	> 30 min
CCCc1c(C(=O)N2CCNCC2)cc(-c2nc(-c3ccc(Cl)cc3)cs2)c(=O)n1-c1c(CC)cccc1CC	27 min

Next, values leading:

t1/2	Structure (SMILES)
14 min	CCc1cccc(CC)c1-n1c(C=C(C)C)c(C(=O)N2CCNCC2)cc(-c2nc(-c3ccc(Cl)cc3)cs2)c1=O
12 min	CCc1cccc(CC)c1-n1c(C=C(C)C)c(C(=O)N2CCNC3(CC3)C2)cc(-c2nc(-c3ccc(Cl)cc3)cs2)c1=O

Test system: Isocitrate dehydrogenase [NADP] cytoplasmic (Homo sapiens), O75874 [R132H]
Sequence (O75874 whole entry R132H): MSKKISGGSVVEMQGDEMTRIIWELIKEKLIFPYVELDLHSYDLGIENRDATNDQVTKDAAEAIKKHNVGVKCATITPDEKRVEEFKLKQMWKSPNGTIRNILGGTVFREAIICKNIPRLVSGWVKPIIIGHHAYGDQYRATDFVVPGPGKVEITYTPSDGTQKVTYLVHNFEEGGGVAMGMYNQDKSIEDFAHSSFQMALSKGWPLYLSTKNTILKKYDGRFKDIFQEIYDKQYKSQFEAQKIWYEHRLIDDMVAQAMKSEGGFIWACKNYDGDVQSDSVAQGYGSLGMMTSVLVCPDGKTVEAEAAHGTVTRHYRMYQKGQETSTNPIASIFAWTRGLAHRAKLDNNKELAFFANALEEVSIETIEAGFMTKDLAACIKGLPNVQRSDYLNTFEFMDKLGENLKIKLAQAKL
Assay: Inhibition of IDH1 R132H mutant (unknown origin) expressed in human U87 cells assessed as R-2-hydroxyglutarate production at 500 nM after 48 hrs by LC-MS analysis
Type: cell-based
Set-up: scale not given: the % may be the effect or the level left
Details: not given
Method in brief: (§1)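 U87-R132H cells (8000/well, DMEM high glucose, 10% FBS) were seeded, cultured overnight at 37 °C and 5% CO2, then given compound or DMSO. After 48 h, 2-HG secreted into the medium was measured by RapidFire LC-MS. Cell viability was checked by CellTiter-Glo.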

Structure (SMILES)	Activity
CCc1cccc(CC)c1-n1c(CC(C)C)c(C(=O)N2CCNCC2)cc(-c2nc(-c3ccc(Cl)cc3)cs2)c1=O	12%
CCc1cccc(CC)c1-n1c(C=C(C)C)c(C(=O)N2CCNC(C(=O)O)C2)cc(-c2nc(-c3ccc(Cl)cc3)cs2)c1=O (stereo not given)	10%
CCc1cccc(CC)c1-n1c(C=C(C)C)c(C(=O)N2C[C@H]3CC[C@@H](C2)N3)cc(-c2nc(-c3ccc(Cl)cc3)cs2)c1=O	10%

The next lines start with the values.

Activity	Structure (SMILES)
16%	CCc1cccc(CC)c1-n1c(C=C(C)C)c(C(=O)N2CCNCC2)cc(-c2nc(-c3ccc(Cl)cc3)cs2)c1=O
14%	CCc1cccc(CC)c1-n1c(C=C(C)C)c(C(=O)N2CCNC3(CC3)C2)cc(-c2nc(-c3ccc(Cl)cc3)cs2)c1=O
8%	CCc1cccc(CC)c1-n1c(C=C(C)C)c(C(=O)N2CCNC(C)C2)cc(-c2nc(-c3ccc(Cl)cc3)cs2)c1=O (stereo not given)

Target: Isocitrate dehydrogenase [NADP] cytoplasmic (Homo sapiens, UniProt O75874, R132C)
Sequence (O75874 2-414 R132C limits assumed): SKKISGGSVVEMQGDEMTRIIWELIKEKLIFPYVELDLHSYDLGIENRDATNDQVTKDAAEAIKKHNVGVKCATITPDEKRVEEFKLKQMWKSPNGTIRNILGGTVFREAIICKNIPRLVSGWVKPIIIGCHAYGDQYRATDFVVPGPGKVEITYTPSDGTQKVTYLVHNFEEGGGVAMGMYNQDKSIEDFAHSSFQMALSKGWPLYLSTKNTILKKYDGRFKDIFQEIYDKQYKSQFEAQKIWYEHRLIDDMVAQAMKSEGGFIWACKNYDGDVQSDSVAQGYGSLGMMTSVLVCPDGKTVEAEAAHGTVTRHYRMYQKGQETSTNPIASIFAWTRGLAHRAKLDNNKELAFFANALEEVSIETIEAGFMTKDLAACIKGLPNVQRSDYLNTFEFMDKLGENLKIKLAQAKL
Assay: Inhibition of IDH1 R132C mutant (unknown origin) assessed as reduction in NADPH consumption using alpha-KG as substrate incubated for 5 mins by diaphorase/resazurin-coupled system
Details: not given

Structure (SMILES)	IC50
CCc1cccc(CC)c1-n1c(CC(C)C)c(C(=O)N2CCNCC2)cc(-c2nc(-c3ccc(Cl)cc3)cs2)c1=O	120 nM
CCc1cccc(CC)c1-n1c(C=C(C)C)c(C(=O)N2CCNC(C(=O)O)C2)cc(-c2nc(-c3ccc(Cl)cc3)cs2)c1=O (stereo not given)	64 nM
CCc1cccc(CC)c1-n1c(C=C(C)C)c(C(=O)N2C[C@H]3CC[C@@H](C2)N3)cc(-c2nc(-c3ccc(Cl)cc3)cs2)c1=O	60 nM
CCCc1c(C(=O)N2CCNCC2)cc(-c2nc(-c3ccc(Cl)cc3)cs2)c(=O)n1-c1c(CC)cccc1CC	100 nM

The next compounds have a lower IC50 than those just listed; values first:

IC50	Structure (SMILES)
58 nM	CCc1cccc(CC)c1-n1c(C=C(C)C)c(C(=O)N2CCNCC2)cc(-c2nc(-c3ccc(Cl)cc3)cs2)c1=O
48 nM	CCc1cccc(CC)c1-n1c(C=C(C)C)c(C(=O)N2CCNC3(CC3)C2)cc(-c2nc(-c3ccc(Cl)cc3)cs2)c1=O
46 nM	CCc1cccc(CC)c1-n1c(C=C(C)C)c(C(=O)N2CCNC(C)C2)cc(-c2nc(-c3ccc(Cl)cc3)cs2)c1=O (stereo not given)

Test system: Isocitrate dehydrogenase [NADP] cytoplasmic (Homo sapiens), O75874 [R132H]
Assay: Inhibition of IDH1 R132H mutant (unknown origin) assessed as reduction in NADPH consumption using alpha-KG as substrate at 38 uM incubated for 5 mins by diaphorase/resazurin-coupled system relative to control
Details: not given

inhibition	Structure (SMILES)
101%	CCc1cccc(CC)c1-n1c(C=C(C)C)c(C(=O)N2CCNCC2)cc(-c2nc(-c3ccc(Cl)cc3)cs2)c1=O
98%	CCc1cccc(CC)c1-n1c(CC(C)C)c(C(=O)N2CCNCC2)cc(-c2nc(-c3ccc(Cl)cc3)cs2)c1=O
97%	CCCc1c(C(=O)N2CCNCC2)cc(-c2nc(-c3ccc(Cl)cc3)cs2)c(=O)n1-c1c(CC)cccc1CC

Test system: Isocitrate dehydrogenase [NADP] cytoplasmic (Homo sapiens), O75874 [R132H]
Assay: Inhibition of IDH1 R132H mutant (unknown origin) expressed in human U87 cells assessed as R-2-hydroxyglutarate production at 100 nM after 48 hrs by LC-MS analysis
Type: cell-based
Set-up: scale not given: the % may be the effect or the level left
Details: not given
Method in brief: as §1

Structure (SMILES)	Activity
CCc1cccc(CC)c1-n1c(CC(C)C)c(C(=O)N2CCNCC2)cc(-c2nc(-c3ccc(Cl)cc3)cs2)c1=O	33%
CCc1cccc(CC)c1-n1c(C=C(C)C)c(C(=O)N2CCNC(C(=O)O)C2)cc(-c2nc(-c3ccc(Cl)cc3)cs2)c1=O (stereo not given)	29%
CCc1cccc(CC)c1-n1c(C=C(C)C)c(C(=O)N2C[C@H]3CC[C@@H](C2)N3)cc(-c2nc(-c3ccc(Cl)cc3)cs2)c1=O	11%

More lines, now with the values ahead:

Activity	Structure (SMILES)
13%	CCc1cccc(CC)c1-n1c(C=C(C)C)c(C(=O)N2CCNCC2)cc(-c2nc(-c3ccc(Cl)cc3)cs2)c1=O
17%	CCc1cccc(CC)c1-n1c(C=C(C)C)c(C(=O)N2CCNC3(CC3)C2)cc(-c2nc(-c3ccc(Cl)cc3)cs2)c1=O
11%	CCc1cccc(CC)c1-n1c(C=C(C)C)c(C(=O)N2CCNC(C)C2)cc(-c2nc(-c3ccc(Cl)cc3)cs2)c1=O (stereo not given)

Test system: Isocitrate dehydrogenase [NADP] cytoplasmic (Homo sapiens), O75874 [R132C]
Sequence (O75874 whole entry R132C): as the sequence (O75874 whole entry R132H) above, with H132C counted along it
Assay: Inhibition of IDH1 R132C mutant (unknown origin) assessed as reduction in NADPH consumption using alpha-KG as substrate at 38 uM incubated for 5 mins by diaphorase/resazurin-coupled system relative to control
Details: not given

inhibition	Structure (SMILES)
97%	CCc1cccc(CC)c1-n1c(C=C(C)C)c(C(=O)N2CCNCC2)cc(-c2nc(-c3ccc(Cl)cc3)cs2)c1=O
83%	CCc1cccc(CC)c1-n1c(CC(C)C)c(C(=O)N2CCNCC2)cc(-c2nc(-c3ccc(Cl)cc3)cs2)c1=O
82%	CCCc1c(C(=O)N2CCNCC2)cc(-c2nc(-c3ccc(Cl)cc3)cs2)c(=O)n1-c1c(CC)cccc1CC

Target: Isocitrate dehydrogenase [NADP] cytoplasmic (Homo sapiens, UniProt O75874, R132H)
Sequence (O75874 2-414 R132H limits assumed): as the sequence (O75874 2-414 R132C limits assumed) above, with C131H counted along it
Assay: Inhibition of IDH1 R132H mutant (unknown origin) assessed as reduction in NADPH consumption using alpha-KG as substrate incubated for 5 mins by diaphorase/resazurin-coupled system
Details: not given

Structure (SMILES)	IC50
CCc1cccc(CC)c1-n1c(CC(C)C)c(C(=O)N2CCNCC2)cc(-c2nc(-c3ccc(Cl)cc3)cs2)c1=O	110 nM
CCc1cccc(CC)c1-n1c(C=C(C)C)c(C(=O)N2CCNC(C(=O)O)C2)cc(-c2nc(-c3ccc(Cl)cc3)cs2)c1=O (stereo not given)	55 nM
CCc1cccc(CC)c1-n1c(C=C(C)C)c(C(=O)N2C[C@H]3CC[C@@H](C2)N3)cc(-c2nc(-c3ccc(Cl)cc3)cs2)c1=O	94 nM
CCCc1c(C(=O)N2CCNCC2)cc(-c2nc(-c3ccc(Cl)cc3)cs2)c(=O)n1-c1c(CC)cccc1CC	75 nM

Other lines, results leading:

IC50	Structure (SMILES)
44 nM	CCc1cccc(CC)c1-n1c(C=C(C)C)c(C(=O)N2CCNCC2)cc(-c2nc(-c3ccc(Cl)cc3)cs2)c1=O
78 nM	CCc1cccc(CC)c1-n1c(C=C(C)C)c(C(=O)N2CCNC3(CC3)C2)cc(-c2nc(-c3ccc(Cl)cc3)cs2)c1=O
44 nM	CCc1cccc(CC)c1-n1c(C=C(C)C)c(C(=O)N2CCNC(C)C2)cc(-c2nc(-c3ccc(Cl)cc3)cs2)c1=O (stereo not given)
